Data reported in ChEMBL document CHEMBL4257569, “Novel KV7 ion channel openers for the treatment of epilepsy and implications for detrusor tissue contraction” (Bioorg Med Chem Lett, 2018).
Values after ≈ are worked out from the molar mass of the structure shown. Active and inactive are the calls of the source.

Key:
[1] = Kinetic aqueous solubility of the compound by CAD or CLND method; assay type: physicochemical; details: buffer; read-out: Kinetic_solubility
[2] = target: Voltage-gated potassium channel, KQT; KCNQ2(Kv7.2)/KCNQ3(Kv7.3) (Homo sapiens, UniProt O43525+O43526); assay: Activation of human Kv7.2/7.3 by patch clamp method
How it was run: (§1)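 Kv7.2/7.3 EC50s were measured on the IonWorks Quattro (IWQ) automated patch-clamp platform. Efficacy is expressed as % of the maximal response to the reference opener ML213.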

[3] = target: T1, Voltage-gated potassium channel, KQT; KCNQ2(Kv7.2)/KCNQ3(Kv7.3) (Homo sapiens) (UniProt O43526+O43525); assay: Activation of human Kv7.2/7.3 by patch clamp method relative to ML213; how it was run: as §1
[4] = target: Voltage-gated potassium channel KCNQ3/KCNQ5 (Homo sapiens, UniProt O43525+Q9NR82); assay: Activation of human Kv7.3/7.5 by patch clamp method
[5] = target: T2, Potassium voltage-gated channel subfamily KQT member 4 (Homo sapiens, UniProt P56696); assay: Activation of human Kv7.4 by patch clamp method
T2 sequence (P56696 whole entry): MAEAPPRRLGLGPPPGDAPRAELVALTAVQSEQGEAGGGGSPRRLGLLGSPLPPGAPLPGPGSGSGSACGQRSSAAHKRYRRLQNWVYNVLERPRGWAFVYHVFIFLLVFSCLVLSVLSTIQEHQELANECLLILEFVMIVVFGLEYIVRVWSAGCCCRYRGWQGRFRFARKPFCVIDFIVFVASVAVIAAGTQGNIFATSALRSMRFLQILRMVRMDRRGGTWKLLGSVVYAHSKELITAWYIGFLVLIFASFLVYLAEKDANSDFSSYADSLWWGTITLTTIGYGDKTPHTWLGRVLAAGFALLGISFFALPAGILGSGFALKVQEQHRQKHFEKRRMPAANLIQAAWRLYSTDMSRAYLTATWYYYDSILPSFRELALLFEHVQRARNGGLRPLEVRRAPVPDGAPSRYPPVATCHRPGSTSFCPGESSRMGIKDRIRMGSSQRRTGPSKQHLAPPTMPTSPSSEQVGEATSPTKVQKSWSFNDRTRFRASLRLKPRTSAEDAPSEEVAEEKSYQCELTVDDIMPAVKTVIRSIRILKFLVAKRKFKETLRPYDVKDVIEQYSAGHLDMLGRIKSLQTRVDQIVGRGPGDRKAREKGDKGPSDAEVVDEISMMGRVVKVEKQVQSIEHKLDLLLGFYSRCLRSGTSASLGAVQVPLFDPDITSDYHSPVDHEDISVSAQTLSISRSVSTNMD

P-gp = assay: Substrate activity at P-gp (unknown origin) assessed as efflux ratio; assay type: ADME; details: human, not told
[6] = Inhibition of carbachol-induced contraction in human bladder at 10 uM; assay type: tissue-based, Urinary bladder
Mus musculus [7] = assay: Anti-seizure activity in CD-1 mouse model of pentylenetetrazol-induced tonic seizures assessed as effect on time to onset of seizure at 10 to 60 mg/kg, po; assay type: functional, organism-based
Mus musculus [8] = assay: Anti-seizure activity in CD-1 mouse model of pentylenetetrazol-induced clonic seizures assessed as effect on time to onset of seizure at 10 to 60 mg/kg, po; assay type: functional, organism-based
[9] = target: T1, Voltage-gated potassium channel, KQT; KCNQ2(Kv7.2)/KCNQ3(Kv7.3) (Homo sapiens); assay: Activation of human wild type Kv7.2/7.3 expressed in CHO cells assessed as 86Rb efflux at 0.001 to 100 uM after 10 mins by microbeta liquid scintillation counting analysis; assay type: cell-based
[10] = Activation of human Kv7.2 W236L mutant/Kv7.3 W265L mutant expressed in CHO cells assessed as 86Rb efflux at 0.001 to 100 uM after 10 mins by microbeta liquid scintillation counting analysis; assay type: cell-based
[11] = Activation of Kv7 from rat cortical neurons assessed as reduction in spontaneous neuronal firing activity after 15 mins by multi-electrode array method; details: 0.25 h
[12] = Clearance in iv dosed mouse; assay type: ADME, organism-based; details: in vivo
Mus musculus [13] = assay: Dose normalized AUC (0 to t) in iv dosed mouse; assay type: ADME, organism-based; details: in vivo
[14] = Ratio of drug level in brain to blood of iv dosed mouse; assay type: ADME, organism-based; details: brain and blood
[15] = target: T1, Voltage-gated potassium channel, KQT; KCNQ2(Kv7.2)/KCNQ3(Kv7.3) (Homo sapiens); assay: Activation of human Kv7.2/7.3 assessed as difference in G-V midpoint between pre-compound and post-compound conditions at 0.048 uM at -90 mV holding potential by QPatch method; assay type: protein-complex assay
[16] = target: T1, Voltage-gated potassium channel, KQT; KCNQ2(Kv7.2)/KCNQ3(Kv7.3) (Homo sapiens); assay: Activation of human Kv7.2/7.3 assessed as difference in G-V midpoint between pre-compound and post-compound conditions at 0.24 uM at -90 mV holding potential by QPatch method; assay type: protein-complex assay
[17] = target: T1, Voltage-gated potassium channel, KQT; KCNQ2(Kv7.2)/KCNQ3(Kv7.3) (Homo sapiens); assay: Activation of human Kv7.2/7.3 assessed as difference in G-V midpoint between pre-compound and post-compound conditions at 1.2 uM at -90 mV holding potential by QPatch method; assay type: protein-complex assay
[18] = target: T1, Voltage-gated potassium channel, KQT; KCNQ2(Kv7.2)/KCNQ3(Kv7.3) (Homo sapiens); assay: Activation of human Kv7.2/7.3 assessed as difference in G-V midpoint between pre-compound and post-compound conditions at 6 uM at -90 mV holding potential by QPatch method; assay type: protein-complex assay
[19] = target: T1, Voltage-gated potassium channel, KQT; KCNQ2(Kv7.2)/KCNQ3(Kv7.3) (Homo sapiens); assay: Activation of human Kv7.2/7.3 assessed as difference in G-V midpoint between pre-compound and post-compound conditions at 30 uM at -90 mV holding potential by QPatch method; assay type: protein-complex assay
Mus musculus [20] = assay: Anti-seizure activity in CD-1 mouse assessed as increase in seizure threshold at 10 to 60 mg/kg, po by maximal electroshock-threshold test; assay type: functional, organism-based
Mus musculus [21] = assay: Toxicity in CD-1 mouse at 10 to 60 mg/kg, po by rotarod test; assay type: organism-based; details: in vivo
[22] = target: T1, Voltage-gated potassium channel, KQT; KCNQ2(Kv7.2)/KCNQ3(Kv7.3) (Homo sapiens); assay: Activation of human Kv7.2/7.3 assessed as difference in G-V midpoint between pre-compound and post-compound conditions at 0.016 uM at -90 mV holding potential by QPatch method; assay type: protein-complex assay
[23] = target: T1, Voltage-gated potassium channel, KQT; KCNQ2(Kv7.2)/KCNQ3(Kv7.3) (Homo sapiens); assay: Activation of human Kv7.2/7.3 assessed as difference in G-V midpoint between pre-compound and post-compound conditions at 0.08 uM at -90 mV holding potential by QPatch method; assay type: protein-complex assay
[24] = target: T1, Voltage-gated potassium channel, KQT; KCNQ2(Kv7.2)/KCNQ3(Kv7.3) (Homo sapiens); assay: Activation of human Kv7.2/7.3 assessed as difference in G-V midpoint between pre-compound and post-compound conditions at 0.4 uM at -90 mV holding potential by QPatch method; assay type: protein-complex assay
[25] = target: T1, Voltage-gated potassium channel, KQT; KCNQ2(Kv7.2)/KCNQ3(Kv7.3) (Homo sapiens); assay: Activation of human Kv7.2/7.3 assessed as difference in G-V midpoint between pre-compound and post-compound conditions at 2 uM at -90 mV holding potential by QPatch method; assay type: protein-complex assay
[26] = target: T1, Voltage-gated potassium channel, KQT; KCNQ2(Kv7.2)/KCNQ3(Kv7.3) (Homo sapiens); assay: Activation of human Kv7.2/7.3 assessed as difference in G-V midpoint between pre-compound and post-compound conditions at 10 uM at -90 mV holding potential by QPatch method; assay type: protein-complex assay
[27] = Clearance in human liver microsomes; assay type: ADME, microsome
[28] = target: T1, Voltage-gated potassium channel, KQT; KCNQ2(Kv7.2)/KCNQ3(Kv7.3) (Homo sapiens); assay: Activation of human Kv7.2/7.3 assessed as difference in G-V midpoint between pre-compound and post-compound conditions at 3 uM at -90 mV holding potential by QPatch method; assay type: protein-complex assay

Chain of Voltage-gated potassium channel, KQT; KCNQ2(Kv7.2)/KCNQ3(Kv7.3) (O43526 whole entry): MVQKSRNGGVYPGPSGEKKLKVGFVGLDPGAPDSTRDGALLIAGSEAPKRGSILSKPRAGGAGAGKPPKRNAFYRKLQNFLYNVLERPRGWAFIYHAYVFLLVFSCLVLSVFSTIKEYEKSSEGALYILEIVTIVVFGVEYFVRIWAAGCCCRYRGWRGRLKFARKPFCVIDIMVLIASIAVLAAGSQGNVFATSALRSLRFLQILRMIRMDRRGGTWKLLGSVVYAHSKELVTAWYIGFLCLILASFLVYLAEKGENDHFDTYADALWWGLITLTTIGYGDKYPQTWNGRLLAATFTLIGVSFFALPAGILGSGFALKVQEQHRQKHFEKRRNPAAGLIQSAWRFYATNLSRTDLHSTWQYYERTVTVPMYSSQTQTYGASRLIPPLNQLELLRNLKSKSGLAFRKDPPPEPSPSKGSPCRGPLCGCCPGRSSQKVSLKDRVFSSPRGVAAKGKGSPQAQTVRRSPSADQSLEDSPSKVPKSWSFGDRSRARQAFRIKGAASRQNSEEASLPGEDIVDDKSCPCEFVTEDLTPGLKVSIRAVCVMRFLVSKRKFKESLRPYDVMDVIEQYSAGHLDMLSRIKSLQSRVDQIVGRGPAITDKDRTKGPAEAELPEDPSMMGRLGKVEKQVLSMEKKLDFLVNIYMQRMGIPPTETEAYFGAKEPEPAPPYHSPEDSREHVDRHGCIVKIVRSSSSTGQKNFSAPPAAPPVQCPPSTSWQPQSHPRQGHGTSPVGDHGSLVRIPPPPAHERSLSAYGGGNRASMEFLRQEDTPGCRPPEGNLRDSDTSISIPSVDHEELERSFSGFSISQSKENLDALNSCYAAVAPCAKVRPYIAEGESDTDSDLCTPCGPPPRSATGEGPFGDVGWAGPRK
Chain of Voltage-gated potassium channel, KQT; KCNQ2(Kv7.2)/KCNQ3(Kv7.3) (O43525 whole entry): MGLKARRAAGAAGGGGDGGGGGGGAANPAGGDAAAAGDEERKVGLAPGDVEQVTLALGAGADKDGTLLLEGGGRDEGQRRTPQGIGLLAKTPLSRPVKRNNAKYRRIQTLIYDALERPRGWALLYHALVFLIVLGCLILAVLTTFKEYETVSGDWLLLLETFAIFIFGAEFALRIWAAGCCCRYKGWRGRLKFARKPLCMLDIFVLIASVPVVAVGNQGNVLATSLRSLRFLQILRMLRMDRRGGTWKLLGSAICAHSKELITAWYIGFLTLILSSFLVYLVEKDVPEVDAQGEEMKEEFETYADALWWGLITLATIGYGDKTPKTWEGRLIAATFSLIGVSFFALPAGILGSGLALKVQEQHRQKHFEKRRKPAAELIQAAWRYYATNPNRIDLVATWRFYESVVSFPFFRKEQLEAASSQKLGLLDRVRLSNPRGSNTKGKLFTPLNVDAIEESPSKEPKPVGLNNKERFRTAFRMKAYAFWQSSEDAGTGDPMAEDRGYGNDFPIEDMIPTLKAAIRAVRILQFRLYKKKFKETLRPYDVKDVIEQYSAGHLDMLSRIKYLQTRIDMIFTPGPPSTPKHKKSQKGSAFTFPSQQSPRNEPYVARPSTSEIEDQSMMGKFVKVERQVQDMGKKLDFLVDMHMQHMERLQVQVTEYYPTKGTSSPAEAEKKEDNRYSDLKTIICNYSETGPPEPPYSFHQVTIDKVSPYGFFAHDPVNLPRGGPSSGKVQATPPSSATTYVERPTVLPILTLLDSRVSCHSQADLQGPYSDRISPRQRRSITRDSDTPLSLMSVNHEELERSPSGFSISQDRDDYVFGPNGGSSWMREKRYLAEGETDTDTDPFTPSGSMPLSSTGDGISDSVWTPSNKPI
Chain of Voltage-gated potassium channel KCNQ3/KCNQ5 (O43525 whole entry): as above
Chain of Voltage-gated potassium channel KCNQ3/KCNQ5 (Q9NR82 whole entry): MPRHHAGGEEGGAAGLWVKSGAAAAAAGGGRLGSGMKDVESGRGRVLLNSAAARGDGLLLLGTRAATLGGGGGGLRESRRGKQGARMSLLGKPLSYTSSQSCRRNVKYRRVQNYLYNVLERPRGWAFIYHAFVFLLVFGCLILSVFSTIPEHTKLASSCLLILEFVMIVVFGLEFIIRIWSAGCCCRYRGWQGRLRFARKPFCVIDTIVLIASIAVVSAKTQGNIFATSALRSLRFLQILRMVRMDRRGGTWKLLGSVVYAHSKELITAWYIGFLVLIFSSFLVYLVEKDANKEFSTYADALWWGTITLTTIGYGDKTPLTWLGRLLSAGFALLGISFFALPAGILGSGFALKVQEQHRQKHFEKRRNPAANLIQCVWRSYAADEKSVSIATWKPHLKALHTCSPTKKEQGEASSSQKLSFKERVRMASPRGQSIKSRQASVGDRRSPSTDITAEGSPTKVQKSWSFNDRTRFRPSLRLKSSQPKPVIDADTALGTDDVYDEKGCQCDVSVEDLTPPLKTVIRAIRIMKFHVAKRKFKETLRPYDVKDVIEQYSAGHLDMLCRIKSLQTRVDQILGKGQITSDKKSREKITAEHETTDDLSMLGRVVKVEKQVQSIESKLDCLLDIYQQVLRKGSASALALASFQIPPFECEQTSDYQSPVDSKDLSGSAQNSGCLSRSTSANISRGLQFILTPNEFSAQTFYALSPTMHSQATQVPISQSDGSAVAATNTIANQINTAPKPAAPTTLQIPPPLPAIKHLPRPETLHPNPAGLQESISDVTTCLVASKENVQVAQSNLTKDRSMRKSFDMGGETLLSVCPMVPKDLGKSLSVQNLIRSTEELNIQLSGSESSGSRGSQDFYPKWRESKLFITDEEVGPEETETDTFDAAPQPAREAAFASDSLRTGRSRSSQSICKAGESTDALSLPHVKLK

SMILES	solubility kinetic [1] [µM]	EC50 [2] [nM]	%max [3] [%]	EC50 [4] [nM]	EC50 [5] [nM]	efflux ratio (P-gp)	Activity [9] [µM]	Activity [10] [µM]	also measured
CS(=O)(=O)c1cccc([C@H](CO)NC(=O)c2cc(S(F)(F)(F)(F)F)ccc2Oc2ccccc2)c1	121 (≈ 65 µg/mL)	20 to 60	101	80	> 10000	< 2	–	–	inhibition (INH) [6]: Not Active; Activity (Mus musculus [7]): Active; Activity (Mus musculus [8]): Active
C[C@H](NC(=O)[C@H]1CCCC[C@@H]1c1ccccc1)c1ccccc1	57 (≈ 17.5 µg/mL)	250	115	–	–	< 2	0.1	> 30	–
O=C(N[C@@H](CO)c1cccc(Cl)c1)[C@H]1CC(F)(F)CC[C@@H]1c1ccccc1	318 (≈ 125 µg/mL)	100 to 300	141	360	100	< 2	–	–	IC50 [11]: 280 nM; clearance [12]: 48 mL/min/kg; AUCt/dose (Mus musculus [13]): 0.51 µg·h/mL; Kp [14]: 0.8; V1/2 [15]: 1.8 mV; V1/2 [16]: 10.2 mV; V1/2 [17]: 21 mV; V1/2 [18]: 29.5 mV; V1/2 [19]: 27.8 mV; Activity (Mus musculus [20]): Dose-dependent effect; Activity (Mus musculus [21]): Non-Toxic
C[C@H](NC(=O)c1cc(F)c(F)cc1Oc1ccccc1)c1cccc(S(C)(=O)=O)c1	145 (≈ 62.6 µg/mL)	130 to 200	132	200	160	< 2	–	–	IC50 [11]: 110 nM; clearance [12]: 31 mL/min/kg; AUCt/dose (Mus musculus [13]): 0.33 µg·h/mL; Kp [14]: 1.3; V1/2 [22]: 0.4 mV; V1/2 [23]: 5.1 mV; V1/2 [24]: 14.3 mV; V1/2 [25]: 23.1 mV; V1/2 [26]: 26.8 mV; Activity (Mus musculus [20]): Dose-dependent effect; Activity (Mus musculus [21]): Non-Toxic; Activity (Mus musculus [7]): Active; Activity (Mus musculus [8]): Active
CS(=O)(=O)c1cccc(CNC(=O)c2cc(C(F)(F)F)ccc2Sc2ccccc2)c1	34 (≈ 15.8 µg/mL)	200	175	–	–	< 2	0.02	> 30	CLH [27]: > 3 mL/min/g
CS(=O)(=O)c1cccc(CNC(=O)c2cc(C(F)(F)F)ccc2Oc2ccccc2)c1	23 (≈ 10.3 µg/mL)	160	245	–	–	< 2	0.05	> 30	–
C[C@H](NC(=O)c1cc(C(F)(F)F)ccc1Oc1ccccc1)c1cccc(S(C)(=O)=O)c1	57 (≈ 26.4 µg/mL)	40	134	–	–	< 2	–	–	–
O=C(N[C@@H](CO)c1cccc(C(F)(F)F)c1)[C@H]1CC(F)(F)CC[C@@H]1c1ccccc1	119 (≈ 50.9 µg/mL)	50 to 80	96	250	20	< 2	–	–	–
CS(=O)(=O)c1cccc(CNC(=O)c2cc(S(F)(F)(F)(F)F)ccc2Oc2ccccc2)c1	7 (≈ 3.55 µg/mL)	80	185	–	–	< 2	–	–	–
CS(=O)(=O)c1cccc([C@H](CO)NC(=O)c2cc(C(F)(F)F)ccc2Oc2ccccc2)c1	11 (≈ 5.27 µg/mL)	80	77	–	–	< 2	–	–	–
O=C(N[C@@H](CO)c1ccccc1)[C@H]1CCCC[C@@H]1c1ccccc1	455 (≈ 147 µg/mL)	790	165	–	–	< 2	–	–	–
O=C(N[C@@H](CO)c1ccccc1)[C@H]1CC(F)(F)CC[C@@H]1c1ccccc1	332 (≈ 119 µg/mL)	1300	108	–	–	< 2	–	–	–
O=C(Nc1ccc(Cl)nc1)c1ccc(F)c(F)c1	–	460	–	> 10000	> 10000	–	0.46	0.43 to 1.81	Activity (Mus musculus [20]): Dose-dependent effect; Activity (Mus musculus [21]): Non-Toxic
CCOC(=O)Nc1ccc(NCc2ccc(F)cc2)cc1N	–	–	–	–	–	–	0.32	> 30	–
Cc1cc(C)c(NC(=O)C2CC3CCC2C3)c(C)c1 (stereo unspecified)	–	40	–	500	1600	–	0.04	> 11	V1/2 [28]: 24.7 to 28.4 mV
C[C@H](NC(=O)[C@H]1CC(F)(F)CC[C@@H]1c1ccccc1)c1ccccc1	25 (≈ 8.59 µg/mL)	200 to 400	140	400	4000	< 2	–	–	–
